Results from ChEMBL document CHEMBL3994609, “Model-Based Discovery of Synthetic Agonists for the Zn2+-Sensing G-Protein-Coupled Receptor 39 (GPR39) Reveals Novel Biological Functions” (J Med Chem, 2017).
Values belong to the compound of their own block, whether it stands above or below them. The source made the active and inactive calls. The calls are words filed in the database; no cut-off is given here.

Columns and labels:
[1] = target: T1, G-protein coupled receptor 39 (Homo sapiens) (UniProt O43194); assay: Agonist activity at human GPR39 expressed in HEK293 cells co-expressing Galphaq assessed as myo-[2-3H]inositol phosphate accumulation in presence of 1 uM Zn2+ measured after 75 mins by scintillation proximity assay; format: functional, cell-based
T1 sequence (whole entry): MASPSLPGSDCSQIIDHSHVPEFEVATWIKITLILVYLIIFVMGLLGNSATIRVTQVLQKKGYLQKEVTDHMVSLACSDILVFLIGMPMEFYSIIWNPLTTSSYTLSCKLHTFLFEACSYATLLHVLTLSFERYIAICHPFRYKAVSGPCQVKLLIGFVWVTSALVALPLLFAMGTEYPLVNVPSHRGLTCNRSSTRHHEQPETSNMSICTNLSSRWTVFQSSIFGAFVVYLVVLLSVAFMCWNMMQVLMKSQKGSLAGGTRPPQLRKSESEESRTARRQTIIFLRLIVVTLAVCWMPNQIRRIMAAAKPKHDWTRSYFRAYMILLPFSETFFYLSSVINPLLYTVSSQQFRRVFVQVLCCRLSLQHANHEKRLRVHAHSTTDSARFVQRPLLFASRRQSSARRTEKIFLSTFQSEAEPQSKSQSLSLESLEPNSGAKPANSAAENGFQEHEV

[2] = target: T1, G-protein coupled receptor 39 (Homo sapiens); assay: Agonist activity at human GPR39 expressed in HEK293 cells co-expressing Galphaq assessed as myo-[2-3H]inositol phosphate accumulation in presence of 10 uM Zn2+ measured after 75 mins by scintillation proximity assay relative to zinc; format: functional, cell-based
[3] = target: T1, G-protein coupled receptor 39 (Homo sapiens); assay: (§1) Agonist activity at human GPR39 expressed in HEK293 cells co-expressing Galphaq assessed as myo-[2-3H]inositol phosphate accumulation measured after 75 mins by scintillation proximity assay; format: functional, cell-based
[4] = target: T1, G-protein coupled receptor 39 (Homo sapiens); assay: Agonist activity at human GPR39 expressed in HEK293 cells co-expressing Galphaq assessed as myo-[2-3H]inositol phosphate accumulation in presence of 100 nM Zn2+ measured after 75 mins by scintillation proximity assay; format: functional, cell-based
[5] = target: T2, G-protein coupled receptor 39 (Homo sapiens, UniProt O43194); assay: (§2) Agonist activity at human GPR39 expressed in HEK293 cells co-expressing Galphaq assessed as myo-[2-3H]inositol phosphate accumulation in presence of 10 uM Zn2+ measured after 75 mins by scintillation proximity assay; format: functional, cell-based
T2 sequence (O43194 whole entry): T1 sequence (whole entry)

[6] = test system: Primary gastric mucosal cell; assay: Induction of CGRP-induced somatostatin release in primary gastric mucosal cells isolated from GPR39 deficient C57BL/6 mouse at 1 uM in presence of 10 uM of Zn2+ measured after 4 hrs by radioimmunoassay; format: functional, cell-based
In short: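 Primary gastric mucosal cells from GPR39-KO mice, day after preparation, exposed to ligands (1 μM, 10 μM Zn2+) in triplicate for 4 h; supernatant somatostatin measured by in-house RIA and expressed as percent of medium-alone secretion; 10 nM CGRP used as a comparator stimulus; n=2.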

[7] = target: T3, G-protein coupled receptor 39 (Mus musculus) (UniProt Q5U431); assay: Agonist activity at GPR39 in primary gastric mucosal cells isolated from C57BL/6 mouse assessed as inhibition of basal ghrelin secretion at 1 uM in presence of 10 uM of Zn2+ measured after 4 hrs by ELISA relative to basal level
T3 sequence (whole entry): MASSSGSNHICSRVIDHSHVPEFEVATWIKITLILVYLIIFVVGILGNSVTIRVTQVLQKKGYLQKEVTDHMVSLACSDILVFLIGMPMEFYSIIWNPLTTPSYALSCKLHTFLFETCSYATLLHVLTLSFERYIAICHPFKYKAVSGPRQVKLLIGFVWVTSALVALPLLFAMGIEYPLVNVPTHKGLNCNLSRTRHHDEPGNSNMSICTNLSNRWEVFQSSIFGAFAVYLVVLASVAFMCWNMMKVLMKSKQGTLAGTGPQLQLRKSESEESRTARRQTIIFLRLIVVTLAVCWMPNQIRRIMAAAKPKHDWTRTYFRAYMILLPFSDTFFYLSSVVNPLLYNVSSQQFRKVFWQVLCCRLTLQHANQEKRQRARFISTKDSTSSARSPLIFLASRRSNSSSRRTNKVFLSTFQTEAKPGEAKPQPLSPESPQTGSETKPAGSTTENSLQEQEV

[8] = target: T1, G-protein coupled receptor 39 (Homo sapiens); assay: (§3) Agonist activity at GPR39 (unknown origin) expressed in COS7 cells co-expressing Galphas assessed as increase in intracellular cAMP level in presence of 3 uM Zn2+ measured after 30 mins by chemiluminescence assay; format: functional, cell-based
[9] = target: T2, G-protein coupled receptor 39; assay: as §3; format: functional, cell-based
[10] = target: T3, G-protein coupled receptor 39 (Mus musculus); assay: Agonist activity at GPR39 in primary gastric mucosal cells isolated from C57BL/6 mouse assessed as myo-[2-3H]inositol phosphate accumulation in presence of 10 uM Zn2+ measured after 75 mins by scintillation proximity assay; format: functional
In short: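 Primary murine gastric mucosal cell cultures stimulated with ligand plus 10 μM Zn2+; inositol phosphate turnover read out as for the transfected-cell IP accumulation assay.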

[11] = target: T2, G-protein coupled receptor 39; assay: as §1; format: functional, cell-based
[12] = target: Growth hormone secretagogue receptor type 1 (Homo sapiens) (UniProt Q92847); assay: Agonist activity at human ghrelin receptor ([…]) assessed as myo-[2-3H]inositol phosphate accumulation in presence of 10 uM Zn2+ measured after 75 mins by scintillation proximity assay; format: functional
Sequence of Growth hormone secretagogue receptor type 1 (Homo sapiens) (Q92847 whole entry): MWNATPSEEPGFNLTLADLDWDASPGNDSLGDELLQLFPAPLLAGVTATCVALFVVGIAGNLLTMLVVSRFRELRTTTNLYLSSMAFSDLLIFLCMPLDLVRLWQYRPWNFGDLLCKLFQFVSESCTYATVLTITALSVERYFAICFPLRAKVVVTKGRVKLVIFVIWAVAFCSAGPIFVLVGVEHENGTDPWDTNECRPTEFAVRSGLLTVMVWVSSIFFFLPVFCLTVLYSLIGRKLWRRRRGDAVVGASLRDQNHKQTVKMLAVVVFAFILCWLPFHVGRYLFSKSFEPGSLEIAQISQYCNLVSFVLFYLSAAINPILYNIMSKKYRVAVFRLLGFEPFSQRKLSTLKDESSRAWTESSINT

[13] = target: Neuromedin-U receptor 2 (Homo sapiens) (UniProt Q9GZQ4); assay: Agonist activity at human NMU2 receptor assessed as myo-[2-3H]inositol phosphate accumulation in presence of 10 uM Zn2+ measured after 75 mins by scintillation proximity assay; format: functional
Sequence of Neuromedin-U receptor 2 (Homo sapiens) (Q9GZQ4 whole entry): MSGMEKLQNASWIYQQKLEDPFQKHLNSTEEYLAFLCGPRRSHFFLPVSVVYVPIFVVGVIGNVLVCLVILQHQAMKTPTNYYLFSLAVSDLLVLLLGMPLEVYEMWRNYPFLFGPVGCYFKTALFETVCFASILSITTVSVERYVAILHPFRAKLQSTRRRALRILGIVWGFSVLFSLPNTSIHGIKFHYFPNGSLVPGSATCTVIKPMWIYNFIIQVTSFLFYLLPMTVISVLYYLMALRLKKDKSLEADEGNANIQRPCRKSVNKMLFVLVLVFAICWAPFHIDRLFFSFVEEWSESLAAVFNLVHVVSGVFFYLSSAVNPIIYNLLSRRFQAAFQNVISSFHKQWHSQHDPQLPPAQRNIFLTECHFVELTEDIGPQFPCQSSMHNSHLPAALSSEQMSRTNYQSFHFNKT

[14] = target: T4, G-protein coupled receptor 39 (Mus musculus, UniProt Q5U431); assay: Agonist activity at mouse GPR39 expressed in HEK293 cells co-expressing Galphaq assessed as myo-[2-3H]inositol phosphate accumulation in presence of 10 uM Zn2+ measured after 75 mins by scintillation proximity assay; format: functional, cell-based
T4 sequence (Q5U431 whole entry): T3 sequence (whole entry)

[15] = target: T3, G-protein coupled receptor 39 (Mus musculus); assay: Agonist activity at GPR39 in primary gastric mucosal cells isolated from C57BL/6 mouse assessed as inhibition of isoproterenol-induced ghrelin secretion at 1 uM in presence of 10 uM of Zn2+ and somatostatin receptor antagonist BIM-23627 measured after 4 hrs by ELISA
In short: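 Primary gastric mucosal cell cultures from mice, incubated the day after preparation with ligands at 1 μM with 10 μM Zn2+ (with or without a somatostatin receptor antagonist) in triplicate for 4 h. Acyl-ghrelin in supernatant measured by ELISA, expressed as percent of medium-alone cells; n=5–7; unpaired t-test with Welch's correction versus vehicle.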

[16] = Increase in CGRP-induced somatostatin release in primary gastric mucosal cells isolated from GPR39 deficient C57BL/6 mouse at 1 uM in presence of 10 uM of Zn2+ measured after 4 hrs by radioimmunoassay relative to control; format: functional, Primary gastric mucosal cell; conditions: in the assay text read “C57BL/6 mouse” for “GPR39 deficient C57BL/6 mouse”
[17] = target: C-C chemokine receptor type 5 (Macaca mulatta) (UniProt P61813); assay: Agonist activity at full length monkey CCR5 assessed as myo-[2-3H]inositol phosphate accumulation in presence of 10 uM Zn2+ measured after 75 mins by scintillation proximity assay; format: functional
[18] = target: T1, G-protein coupled receptor 39 (Homo sapiens); assay: Agonist activity at GPR39 (unknown origin) expressed in COS7 cells co-expressing Galphas assessed as increase in intracellular cAMP level measured after 30 mins by chemiluminescence assay; format: functional, cell-based
[19] = target: Growth hormone secretagogue receptor type 1 (Homo sapiens) (UniProt Q92847); assay: Agonist activity at human ghrelin receptor ([…]) assessed as myo-[2-3H]inositol phosphate accumulation measured after 75 mins by scintillation proximity assay; format: functional
[20] = target: Neuromedin-U receptor 2 (Homo sapiens) (UniProt Q9GZQ4); assay: Agonist activity at human NMU2 receptor assessed as myo-[2-3H]inositol phosphate accumulation measured after 75 mins by scintillation proximity assay; format: functional
[21] = target: C-C chemokine receptor type 5 (Macaca mulatta) (UniProt P61813); assay: Agonist activity at full length rhesus monkey CCR5 assessed as myo-[2-3H]inositol phosphate accumulation measured after 75 mins by scintillation proximity assay; format: functional
[22] = target: Motilin receptor (Homo sapiens) (UniProt O43193); assay: Agonist activity at human motilin receptor (412 residues) assessed as myo-[2-3H]inositol phosphate accumulation measured after 75 mins by scintillation proximity assay; format: functional
Sequence of Motilin receptor (Homo sapiens) (O43193 whole entry): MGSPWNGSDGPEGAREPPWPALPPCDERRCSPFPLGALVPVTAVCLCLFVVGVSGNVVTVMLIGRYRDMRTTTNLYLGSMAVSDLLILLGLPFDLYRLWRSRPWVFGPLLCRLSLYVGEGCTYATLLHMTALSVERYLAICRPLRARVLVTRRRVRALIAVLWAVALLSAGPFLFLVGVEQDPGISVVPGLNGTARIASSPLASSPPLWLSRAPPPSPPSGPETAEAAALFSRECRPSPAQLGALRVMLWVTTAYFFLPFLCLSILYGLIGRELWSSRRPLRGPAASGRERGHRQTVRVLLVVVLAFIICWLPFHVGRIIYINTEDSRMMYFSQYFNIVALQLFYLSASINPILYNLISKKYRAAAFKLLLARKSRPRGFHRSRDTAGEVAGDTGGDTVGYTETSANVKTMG

[23] = target: Motilin receptor (Homo sapiens) (UniProt O43193); assay: Agonist activity at human motilin receptor (412 residues) assessed as myo-[2-3H]inositol phosphate accumulation in presence of 10 uM Zn2+ measured after 75 mins by scintillation proximity assay; format: functional
[24] = target: T5, C-C chemokine receptor type 1 (Homo sapiens) (UniProt P32246); assay: Agonist activity at full length human CCR1 assessed as myo-[2-3H]inositol phosphate accumulation in presence of 10 uM Zn2+ measured after 75 mins by scintillation proximity assay; format: functional
T5 sequence (whole entry): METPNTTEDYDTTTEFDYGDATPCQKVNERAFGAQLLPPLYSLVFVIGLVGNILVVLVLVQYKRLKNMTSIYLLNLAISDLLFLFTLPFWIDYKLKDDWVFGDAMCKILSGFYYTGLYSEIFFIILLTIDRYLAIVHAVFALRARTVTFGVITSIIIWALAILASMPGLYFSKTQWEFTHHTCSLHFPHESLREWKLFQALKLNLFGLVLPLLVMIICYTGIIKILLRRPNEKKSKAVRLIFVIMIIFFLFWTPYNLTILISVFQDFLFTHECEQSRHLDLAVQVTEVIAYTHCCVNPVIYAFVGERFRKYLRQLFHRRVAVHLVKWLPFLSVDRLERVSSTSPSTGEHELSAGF

[25] = target: T5, C-C chemokine receptor type 1 (Homo sapiens); assay: Agonist activity at full length human CCR1 assessed as myo-[2-3H]inositol phosphate accumulation measured after 75 mins by scintillation proximity assay; format: functional
[26] = target: T1, G-protein coupled receptor 39 (Homo sapiens); assay: as §2; format: functional, cell-based

Activity [1]: Dose-dependent effect
fold change (FC) [2]: 2
Activity [3]: inactive
Activity [4]: inactive
EC50 [5]: 0.2 µM
Structure (SMILES): O=C1/C(=C/NCCCO)C(c2ccccc2)=NN1c1nc2ccccc2s1

inhibition [7]: 61%
Activity [8]: Dose-dependent effect
EC50 [9]: 0.012 µM
Activity [10]: Dose-dependent effect
EC50 [11]: 0.03 µM
Activity [12]: inactive
Activity [13]: inactive
EC50 [14]: 0.0026 µM
inhibition [15]: inactive
Activity [17]: inactive
EC50 [5]: 0.0015 µM
Activity [18]: inactive
Activity [19]: inactive
Activity [20]: inactive
Activity [21]: inactive
Activity [22]: inactive
Activity [23]: inactive
Activity [24]: inactive
Activity [25]: inactive
Structure (SMILES): Cc1nn(-c2ncnc3nc[nH]c23)c2c1C(OCc1cc(F)cc3c1OCOC3)CC(=O)N2 (centres undefined)
Activity [6]: inactive
Activity [16]: 82%

fold change (FC) [2]: 2
EC50 [11]: 3 µM
Activity [26]: Active
Structure (SMILES): Cc1cc(C)nc(-n2nc(C)c3c2NC(=O)CC3c2ccc(COc3cccc(Cl)c3)cc2)n1 (centres undefined)
